Screens: PubChem BioAssay, several laboratories
Most compounds without a hit are left out; they make up all but 4.5% or so of the library.
STAT1 act – activators of IFN-gamma induced STAT1 signaling | activation (% of control), % at 5.5 µM | 200,000 tested, 2.6% active | AID 932 | NIH 3T3 STAT1-luciferase reporter, luminescence; 100% = IFN-gamma alone, no compound;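 active = activation above the screen-wide mean activation plus 3 SD, cut at about 130% in these data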;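 note: raw ratio to IFN-gamma control signal so 100% means no change and 0% no light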
AHR act – human AHR activation. P35869. AHR-responsive luciferase reporter cells, luminescence. activation, % at 5 µM. 320,000 tested, 2.5% active. AID 2796; in the data active = activation above about 47%;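 note: 0% = vehicle wells and 100% = reference agonist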
NF-kB expr up – NF-kB expression increase, human neuronal cells; NF-kB reporter expression; active compounds read high; fold change at 12.5 µM; 190,000 tested, 1.6% active; in the data active = fold change above about 3.3
PERK inh – blocks human PERK kinase | Q9NZJ5 | inhibition, % at 5.6 µM | 220,000 tested, 0.17% active | CHO PERK-DD fusion, SEAP luminescence translation reporter;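 active = inhibition above the mean inhibition of all tested compounds plus 3 SD, set separately per screening campaign, cut at about 2.9% in these data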;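 note: PERK kinase domain activated by AP20187 dimerizer at 100 nM; 0% = DMSO with dimerizer and 100% = rapamycin at 8.4 µM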
MDM2 E3 inh – inhibitors of human Mdm2 E3 ubiquitin ligase. Q00987. cell-based MDM2 ubiquitination luciferase reporter, 2 h; 0 = plate control, 100 = twice control, blank-subtracted. signal enhancement, % at 5 µM. 210,000 tested, 0.11% active. AID 1230;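 active = signal enhancement of 30% or more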;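 note: luminescence tracks abundance of the self-degrading MDM2-luciferase fusion protein; higher signal means inhibition of MDM2 E3 ligase activity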
Target sequence (Q00987 whole entry, looked up, the tested form may be a part): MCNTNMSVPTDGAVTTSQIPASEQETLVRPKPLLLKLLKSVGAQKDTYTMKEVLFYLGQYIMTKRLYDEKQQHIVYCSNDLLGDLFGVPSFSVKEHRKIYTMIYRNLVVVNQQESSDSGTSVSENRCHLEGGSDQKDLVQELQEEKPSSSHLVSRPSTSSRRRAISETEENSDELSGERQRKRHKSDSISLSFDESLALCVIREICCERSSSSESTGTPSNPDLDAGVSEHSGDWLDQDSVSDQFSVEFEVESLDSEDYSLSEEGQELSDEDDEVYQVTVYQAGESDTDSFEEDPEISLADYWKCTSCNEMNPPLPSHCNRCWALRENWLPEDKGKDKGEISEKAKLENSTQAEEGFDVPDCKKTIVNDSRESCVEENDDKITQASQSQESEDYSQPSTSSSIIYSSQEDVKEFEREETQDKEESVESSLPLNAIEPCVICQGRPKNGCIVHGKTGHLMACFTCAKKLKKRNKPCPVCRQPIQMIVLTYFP
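Assay system: stable mammalian line carrying autodegrading MDM2–luciferase fusion reporter; Input: 2000 cells in each well; Compound dosing: single-point 5 µM; Schedule: 2 h compound exposure at 37 °C; Signal: SteadyLite luciferase luminescence after 15 min room-temperature reagent incubation; Evaluation: % luminescence enhancement versus blank-corrected plate control mean; Benchmarks: plate controls and plate blanks.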
APP 5'UTR act – APP 5'UTR luciferase reporter activation; SH-SY5Y APP 5'UTR luciferase reporter, luminescence; zero percent = DMSO vehicle wells; activation, % at 2 µM; 190,000 tested, 1% active; AID 1276;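 active = activation above a set limit, based on mean plus 3 SD of controls, cut at about 140% in these data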
An asterisk follows results filed as active; . = not tested or not shown.

SMILES	STAT1 act	AHR act	NF-kB expr up	PERK inh	MDM2 E3 inh	APP 5'UTR act
O=C(N/N=C/C=C\c1ccco1)c1ccccn1	.	2	.	0	-6	.
N#Cc1ccc(CN2CCN(C(=O)CCNS(=O)(=O)c3ccc(F)c(F)c3)CC2)cc1	.	-1	.	.	.	.
C#CCNC(=O)C1=C[C@@H](C2CCCCC2)C[C@@H](OCc2ccc(CO)cc2)O1	95	48*	1.1	-1	.	2
O=C(/C=C/c1ccccc1)NCCC1=CCCCC1	148*	15	2.9	1	0	44
CCCCCCCCCCCCCCCC(=O)OC[C@H](COP(=O)([O-])OCC[N+](C)(C)C)OC(=O)CCCCCCCCCCCCCCC	98	.	1.1	3.0*	.	7
CCN1CCN(c2cc(N3CCN(C(=O)c4ccco4)CC3)c3c4c(onc24)-c2ccccc2C3=O)CC1	.	9	.	.	.	.
O=C(Nc1ccccc1F)c1cc(-c2ccco2)nc2ccccc12	.	60*	.	.	.	.
COc1cc(S(=O)(=O)NCCCN2CCOCC2)ccc1Cl	104	-1	0.97	2.9*	-6	8
Nc1ccc(N=Nc2ccccc2)c2ccccc12	.	55*	.	3	-7	.
Cc1ccc(OCc2cc(C(=O)N3CCCC(O)C3)no2)cn1 (stereo not drawn)	.	1	.	.	.	.
CCC(C)[C@@H](N)C(=O)N/N=C/c1cccc2nccnc12 (stereo partly drawn)	.	70*	.	1	-9	.
CCN(CC(=O)Nc1ccc(Br)cc1)C(=O)Cc1cccc(F)c1	.	5	.	.	.	.
O=C(NC(=S)NNC(=O)[C@H]1C[C@@H]1c1ccccc1)c1cccc(F)c1	.	4	.	1	-11	.
Cc1ccc(NC(=O)c2ccco2)c(NC(=O)c2ccccc2)c1	.	28	.	.	.	.
CN1C(=O)C2(Oc3ccccc3C3CC(c4ccccc4)=NN32)c2ccccc21 (stereo not drawn)	98	54*	1.8	0	-2	137*
COc1ccc(Nc2cc(C)nc3ccc(OC)cc23)cc1	.	40	.	.	.	.
COc1ccccc1C1CC(c2ccc(Br)cc2)=NN1C(=O)c1cccnc1 (stereo not drawn)	90	63*	1	-1	-9	-9
N#Cc1ccc(NC(=O)Nc2ccc(Cl)cc2)cc1	101	-10	1.2	1	-18	37
CCCOc1ccc(-c2csc(N)n2)cc1[N+](=O)[O-]	138*	-2	2.3	0	-3	67
CC(C)n1nnnc1-c1cc(Cl)cc(Cl)c1	98	-2	1.3	3.5*	15	10
COc1ccc(-c2cn3c(C)c(C(=O)NCCN4CCOCC4)sc3n2)cc1	101	28	1	0	-14	9
C/C(=N\Nc1nccnc1Cl)c1ccc(F)cc1	134*	7	0.87	1	3	93
O=C(c1cc(COc2ccc(F)cc2Cl)on1)N1CCSCC1	.	-5	.	.	.	.
NS(=O)(=O)c1ccc(CCNS(=O)(=O)c2cccc3nsnc23)cc1	.	1	.	.	.	.
Cc1[nH]c2ccc(C(=O)N3CCCCC3)cc2c1C	145*	10	4.2*	1	-6	140*
SMILES	STAT1 act	AHR act	NF-kB expr up	PERK inh	MDM2 E3 inh	APP 5'UTR act
COc1ccc(NC(=O)c2ccc(S(=O)(=O)N(C)c3ccccc3)cc2)cn1	.	-2	.	0	.	.
Oc1ccc(C2C(c3ccccc3)=NN=C(c3ccc(Cl)cc3)N2O)c(O)c1 (stereo not drawn)	107	48*	1.1	1	6	10
Cc1c(O)ccc2c3c(c(=O)oc12)CCC(C)C3 (stereo not drawn)	97	3	1.1	0	-25	.
Cc1cc2c(C)nc(Cc3ccccc3)nc2o1	107	54*	1.1	1	-17	0
COc1cc(C(=O)Nc2ccc3c(c2)OCO3)c([N+](=O)[O-])cc1OC	.	59*	.	.	.	.
C/C(=C\C(=O)c1sccc1Cl)N(C)C	100	-1	0.96	1	-10	13
CCc1ccc(NC(=O)CCn2c(=O)c3cccn3c3ccccc32)cc1	.	50*	.	.	.	.
Cc1cc(SCC(=O)c2ccc3c(c2)OCO3)nc2ccccc12	97	64*	1.1	0	-17	-9
CCOc1ccc(-c2ccc(SCC(=O)NC3CCCCC3)nn2)cc1	.	1	.	.	.	.
c1ccc2c(c1)[nH]c1c(N3CCCC3)ncnc12	84	65*	0.76	0	-19	24
Nc1cnc(Nc2ccc(Br)cc2)nc1N	.	23	.	0	-10	.
CSc1nc(C)c(Cc2c(F)cccc2Cl)c(=O)[nH]1	.	2	.	0	-7	.
CCCNC(=O)c1ccccc1NC(=O)c1ccc2c(c1)NC(=O)C(C)S2 (stereo not drawn)	.	9	.	.	.	.
COc1ccc(C2NC(=O)c3ccccc3N2)cc1OC (stereo not drawn)	103	48*	1.6	0	-8	-3
COc1ccc2oc(=O)c(-c3csc(Nc4ccc(O)cc4)n3)cc2c1	116	-7	3.6*	0	-9	-7
CC/C(=N\NC(N)=O)c1ccc(OC(F)F)cc1	.	0	.	1	4	.
COCC(=O)n1nc(-c2ccc(C)cc2)nc1NCc1ccc(F)cc1	118	.	1.1	2	-13	31
COc1ccc(Oc2cn[nH]c2-c2ccc(OCC(=O)NN)cc2O)cc1	.	58*	.	.	.	.
Cc1cc(C)n2nc(-c3ccsc3-n3c(C)ccc3C)cc2n1	103	6	1	-1	-12	6
CN(C)C(=O)c1cc(C(=O)c2ccccc2F)c[nH]1	.	-1	.	.	.	.
CCCNC(=O)c1ccc(-c2nc3ccccc3s2)s1	88	14	4.6*	0	-81	155*
COc1ccc2cc(C(=O)C3CCCN(C(=O)c4cncs4)C3)ccc2c1 (stereo not drawn)	.	59*	.	.	.	.
Cc1cc(C(=O)CSc2nncs2)c(C)n1Cc1ccco1	67	10	4.7*	1	-37	181*
CSc1n[nH]c2nc3c(c(=O)n12)C1(CCCC1)Cc1ccccc1-3	100	79*	0.95	0	-3	5
Cc1cc(C(=O)N/N=C/c2cc(Br)cc(Br)c2OC(=O)c2ccccc2)n[nH]1	94	11	1.6	1	-4	-31
SMILES	STAT1 act	AHR act	NF-kB expr up	PERK inh	MDM2 E3 inh	APP 5'UTR act
O=C(NC(=S)Nc1nc2c(s1)CSc1ccccc1-2)c1ccccc1	87	69*	1.2	0	-29	-5
Nc1nc(SCC(=O)NCc2ccc3c(c2)OCO3)n[nH]1	96	1	1.1	1	-13	34
O=C(COC(=O)c1ccccc1)Nc1ncc([N+](=O)[O-])s1	.	3	.	.	.	.
O=C(Nc1ccc(F)cc1Cl)c1ccc2c(=O)n3c(nc2c1)CCC3	.	2	.	.	.	.
O=C(Nc1ccc(F)cc1)Nc1ccc2c(c1)OCO2	.	67*	.	.	.	.
O=C(c1ccco1)c1cn[nH]c1-c1ccc(Cl)cc1O	101	21	0.83	2	-11	7
COc1ccc(C2(C(=O)NCCc3ccccc3)CCCC2)cc1OC	.	1	.	.	.	.
CCOc1ccc2c(c1)OC(c1ccc(C)cc1)(C(F)(F)F)NC2=O (stereo not drawn)	105	-2	4.2*	-1	10	-95
